This note sets out measurements from ChEMBL document CHEMBL5236592, “Induction of Ferroptosis in Glioblastoma and Ovarian Cancers by a New Pyrrole Tubulin Assembly Inhibitor” (J Med Chem, 2022).

Series [1] can be described thus: Selectivity index, ratio of IC50 for cytotoxicity against human U-87 MG cells to IC50 for cytotoxicity against human OVCAR-3 cells. In kind it is toxicity, cell-based. The following applies: U-87 MG cells versus OVCAR-3 cells, read-out: Ratio IC50.
For series [2], the system named is T-cell line. As to the kind of experiment: Cytotoxicity against human primary T-lymphocytes assessed as reduction in cell viability at 0.1 uM incubated for 48 to 72 hrs by Annexin V- APC/PI staining based flow cytometry analysis. The following applies: time 48-72 hrs. The series is classed as toxicity. The procedure, abridged:
(§1)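 T lymphocytes negatively selected from healthy-donor PBMCs isolated by density gradient. Cultured at 1.5 × 10^6/mL with 0.1, 1.0 or 2.5 μM compound, DMSO vehicle or untreated, for 48 or 72 h. Stained with annexin V-APC and propidium iodide; early and late apoptotic fractions counted by flow cytometry.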
On the technique in general: In flow cytometry, cells or beads pass a laser one at a time.

The test system of series [3] is T-cell line. Description: Cytotoxicity against human primary T-lymphocytes assessed as reduction in cell viability at 1 to 2.5 uM incubated for 48 to 72 hrs by Annexin V- APC/PI staining based flow cytometry analysis. The series is classed as toxicity. To be noted: dose lower 1 µM, time lower 48 hrs, dose upper 2.5 µM, time upper 72 hrs. The procedure, abridged: as §1

Series [4] relates to SK-OV-3. Description: Antitumor activity against human SK-OV-3 cells xenografted in BALB/C nu/nu mouse assessed as reduction in tumor growth at 25 mg/kg, ip administered every 2 days for 40 days. To be noted: time 40.0 day. The series is classed as functional, organism-based. The gist of the method: (§2)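 Female BALB/c nu/nu mice, 10 weeks old, 4 per group. Received subcutaneous U-87 MG or SKOV-3 cells (1 × 10^8 cells/mL, harvested in log phase). Dosed ip with 100 μL at 25 mg/kg every 2 days; controls got 100 μL saline on the same schedule. Sacrificed at 40 days; tumors weighed, volume = ab²/2. Tumor sections (6 μm, paraffin) stained by immunofluorescence for Ki67 or CD31 with Alexa Fluor 488 secondary.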
For orientation: A xenograft is tissue or cells of one species grown in another, often human tumour cells in immunodeficient mice.

The test system of series [5] is Mus musculus. As to the kind of experiment: Upregulation of Acsf2 mRNA expression in tumor of BALB/C nu/nu mouse xenografted with human U-87 MG cells at 25 mg/kg, ip administered every 2 days for 40 days by qPCR analysis. The series is classed as functional, organism-based. The following applies: time 40.0 day. The procedure, abridged: (§3)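 Female BALB/c nu/nu mice bearing sc U-87 MG or SKOV-3 xenografts were dosed ip at 25 mg/kg (100 μL) every 2 days, or given saline, and tumors were taken at day 40. RNA was extracted from about 20 mg of tissue. qPCR ran 40 cycles (95 °C 15 min; 94 °C 20 s; 60 °C 34 s) on a 69-gene panel. Fold change was by 2^–ΔΔCt, with ≥1.5 counted as increased.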

For series [6], the system named is Mus musculus. As to the kind of experiment: Upregulation of Lpcat3 mRNA expression in tumor of BALB/C nu/nu mouse xenografted with human U-87 MG cells at 25 mg/kg, ip administered every 2 days for 40 days by qPCR analysis. The series is classed as functional, organism-based. The following applies: time 40.0 day. The gist of the method:
(§4)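 Female BALB/c nu/nu mice, 10 weeks old, 4 per group. Inoculated s.c. with 1 × 10^8 cells/mL of log-phase U-87 MG or SKOV-3 cells. Dosed i.p. with 100 μL at 25 mg/kg every 2 days; controls got 100 μL saline. Tumors harvested on day 40. RNA extracted from about 20 mg of tissue. qPCR panel of 69 genes, 40 cycles (94 °C 20 s, 60 °C 34 s). Analysed by 2–ΔΔCt; fold ≥1.5 taken as increased.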

Series [7] relates to Mus musculus. Description: Upregulation of Gclc mRNA expression in tumor of BALB/C nu/nu mouse xenografted with human U-87 MG cells at 25 mg/kg, ip administered every 2 days for 40 days by qPCR analysis. In kind it is functional, organism-based. To be noted: time 40.0 day. The gist of the method:
as §3

Series [8] has as its system Mus musculus. Description: Upregulation of Alfm1 mRNA expression in tumor of BALB/C nu/nu mouse xenografted with human U-87 MG cells at 25 mg/kg, ip administered every 2 days for 40 days by qPCR analysis. In kind it is functional, organism-based. To be noted: time 40.0 day. The gist of the method:
as §3

In series [9] the test system is Mus musculus. Description: Upregulation of Akr1c1 mRNA expression in tumor of BALB/C nu/nu mouse xenografted with human U-87 MG cells at 25 mg/kg, ip administered every 2 days for 40 days by qPCR analysis. In kind it is functional, organism-based. The following applies: time 40.0 day. The procedure, abridged: as §3
The subject of series [10] is Mus musculus. Description: Upregulation of Hspb5 mRNA expression in tumor of BALB/C nu/nu mouse xenografted with human U-87 MG cells at 25 mg/kg, ip administered every 2 days for 40 days by qPCR analysis. The series is classed as functional, organism-based. To be noted: time 40.0 day. The gist of the method:
as §4

For series [11], the system named is Mus musculus. Description: Upregulation of TFRC mRNA expression in tumor of BALB/C nu/nu mouse xenografted with human U-87 MG cells at 25 mg/kg, ip administered every 2 days for 40 days by qPCR analysis. The series is classed as functional, organism-based. To be noted: time 40.0 day. The gist of the method: as §4
Series [12] concerns Mus musculus. As to the kind of experiment: Upregulation of Ireb2 mRNA expression in tumor of BALB/C nu/nu mouse xenografted with human U-87 MG cells at 25 mg/kg, ip administered every 2 days for 40 days by qPCR analysis. In kind it is functional, organism-based. The following applies: time 40.0 day. The procedure, abridged: as §4
For series [13], the system named is Mus musculus. As to the kind of experiment: Upregulation of Htra2 mRNA expression in tumor of BALB/C nu/nu mouse xenografted with human U-87 MG cells at 25 mg/kg, ip administered every 2 days for 40 days by qPCR analysis. The series is classed as functional, organism-based. To be noted: time 40.0 day. The procedure, abridged:
as §4

In series [14] the test system is Mus musculus. As to the kind of experiment: Upregulation of Rpl8 mRNA expression in tumor of BALB/C nu/nu mouse xenografted with human SK-OV-3 cells at 25 mg/kg, ip administered every 2 days for 40 days by qPCR analysis. In kind it is functional, organism-based. The following applies: time 40.0 day. The procedure, abridged:
as §4

In series [15] the test system is Mus musculus. Description: Upregulation of Gss mRNA expression in tumor of BALB/C nu/nu mouse xenografted with human SK-OV-3 cells at 25 mg/kg, ip administered every 2 days for 40 days by qPCR analysis. In kind it is functional, organism-based. The following applies: time 40.0 day. The procedure, abridged: as §4
In series [16] the test system is Mus musculus. As to the kind of experiment: Upregulation of Nrf2 mRNA expression in tumor of BALB/C nu/nu mouse xenografted with human SK-OV-3 cells at 25 mg/kg, ip administered every 2 days for 40 days by qPCR analysis. To be noted: time 40.0 day. In kind it is functional, organism-based. The gist of the method:
as §4

Series [17] has as its system Mus musculus. Description: Upregulation of Cisd1 mRNA expression in tumor of BALB/C nu/nu mouse xenografted with human SK-OV-3 cells at 25 mg/kg, ip administered every 2 days for 40 days by qPCR analysis. In kind it is functional, organism-based. The following applies: time 40.0 day. The procedure, abridged: as §3
The subject of series [18] is Mus musculus. Description: Upregulation of Hspb5 mRNA expression in tumor of BALB/C nu/nu mouse xenografted with human SK-OV-3 cells at 25 mg/kg, ip administered every 2 days for 40 days by qPCR analysis. In kind it is functional, organism-based. The following applies: time 40.0 day. The procedure, abridged:
as §4

Series [19] relates to U-87MG ATCC. Description: Antitumor activity against human U-87 MG cells xenografted in BALB/C nu/nu mouse assessed as reduction in Ki67 expression in tumor at 25 mg/kg, ip administered every 2 days for 40 days by immunofluoresence staining based assay. To be noted: time 40.0 day. The series is classed as functional, organism-based. The gist of the method: as §2
Series [20] concerns U-87MG ATCC. Description: Induction of ferroptosis-mediated antitumor activity against human U-87 MG cells xenografted in BALB/C nu/nu mouse assessed as reduction in FTH1 protein expression in tumor at 25 mg/kg, ip administered every 2 days for 40 days by immunofluoresence staining based assay. To be noted: time 40.0 day. The series is classed as functional, organism-based. The procedure, abridged:
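Xenografts of U-87 MG or SKOV-3 (1 × 10^8 cells/mL, sc) in female BALB/c nu/nu mice, 4 per group. Treated ip at 25 mg/kg in 100 μL every 2 days versus saline, tumors collected at day 40. Paraffin sections (6 μm) were blocked at 37 °C for 30 min, then incubated with rabbit anti-GPX4 or anti-FTH1 and then Alexa Fluor 488 anti-rabbit, each for 45 min at 37 °C.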

Calls of active or inactive are those of the source. The calls are words filed in the database; no cut-off is given here.

As for `COc1cc(C(=O)c2cn(-c3ncccn3)cc2-c2ccco2)cc(OC)c1OC`, in series [1], the selectivity ratio is 3.5. Further, the Activity entry in series [2] is “Non-Toxic”; in [3] it was “Toxic”. In addition, the result in series [4], in series [5], in [6], in series [7], in series [8] and in series [9] was Active. Moreover, the outcome in [10], in [11], in series [12], in series [13], in [14] and in series [15] was Active. Further, the result in [16], in [17], in series [18], in series [19] and in [20] was Active.
